Reference: ChEMBL document CHEMBL1142636 (2000)

What was measured:
MDA-MB-231 = test: Growth inhibition of human MDA-MB-231 cells; format: functional; conditions: read-out: pLC50 (the source's name) (converted)
SK-OV-3 = test: Growth inhibition of human SK-OV-3 cells; format: functional; conditions: read-out: pLC50 (the source's name) (converted)
In short: (§1)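 Tested at the NCI in its human disease-oriented in vitro screen of 60 tumour cell lines, following the Monks et al. methods. Activity is expressed as GI50, given as log molar values.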

LOX IMVI = test: Growth inhibition of human LOX IMVI cells; format: functional; conditions: read-out: pLC50 (the source's name) (converted)
UO-31 = test: Growth inhibition of human UO31 cells; format: functional; conditions: read-out: pLC50 (the source's name) (converted); in short: as §1
SR = test: Growth inhibition of human SR cells; format: functional; in short: as §1
SW-620 = test: Growth inhibition of human SW620 cells; format: functional; in short: as §1
HCT-116 = test: Growth inhibition of human HCT116 cells; format: functional; conditions: read-out: pLC50 (the source's name) (converted)
TK-10 = test: Growth inhibition of human TK10 cells; format: functional; conditions: read-out: pLC50 (the source's name) (converted); in short: as §1
M14 = test: Growth inhibition of human M14 cells; format: functional; conditions: read-out: pLC50 (the source's name) (converted)
Hs-578T = test: Growth inhibition of human HS578T cells; format: functional; conditions: read-out: pLC50 (the source's name) (converted)
SF-295 = test: Growth inhibition of human SF295 cells; format: functional; conditions: read-out: pLC50 (the source's name) (converted); in short: as §1
NCI-H23 = test: Growth inhibition of human NCI-H23 cells; format: functional
MDA-MB-435 = test: Growth inhibition of human MDA-MB-435 cells; format: functional
XF498 = test: Growth inhibition of human XF498 cells; format: functional; conditions: read-out: pLC50 (the source's name) (converted); in short: as §1
HCC 2998 = test: Growth inhibition of human HCC2998 cells; format: functional
[1] = Growth inhibition of human OVACR8 cells; format: functional; conditions: read-out: pLC50 (the source's name) (converted)
SF-268 = test: Growth inhibition of human SF268 cells; format: functional; in short: as §1
K562 = test: Growth inhibition of human K562 cells; format: functional
SK-MEL-28 = test: Growth inhibition of human SK-MEL-28 cells; format: functional; conditions: read-out: pLC50 (the source's name) (converted); in short: as §1
UACC-62 = test: Growth inhibition of human UACC62 cells; format: functional; conditions: read-out: pLC50 (the source's name) (converted); in short: as §1
MCF7 = test: Growth inhibition of human MCF7 cells; format: functional; conditions: read-out: pLC50 (the source's name) (converted)
HOP-62 = test: Growth inhibition of human HOP62 cells; format: functional
PC-3 = test: Growth inhibition of human PC3 cells; format: functional; conditions: read-out: pLC50 (the source's name) (converted)
SNB-19 = test: Growth inhibition of human SNB19 cells; format: functional; conditions: read-out: pLC50 (the source's name) (converted); in short: as §1
DU-145 = test: Growth inhibition of human DU145 cells; format: functional; conditions: read-out: pLC50 (the source's name) (converted)
[2] = Growth inhibition of human DMS144 cells; format: functional
[3] = Growth inhibition of human […] cells; format: functional; conditions: read-out: pLC50 (the source's name) (converted)
[4] = Growth inhibition of human OVACR5 cells; format: functional; conditions: read-out: pLC50 (the source's name) (converted)
DMS-273 = test: Growth inhibition of human DMS273 cells; format: functional
Malme-3M = test: Growth inhibition of human MALME-3M cells; format: functional; conditions: read-out: pLC50 (the source's name) (converted)
[5] = Growth inhibition of human MCF7/ADR-RES cells; format: functional; conditions: NCI/ADR-RES, read-out: pLC50 (the source's name) (converted)
IGROV-1 = test: Growth inhibition of human IGROV1 cells; format: functional; conditions: read-out: pLC50 (the source's name) (converted)
786-0 = test: Growth inhibition of human 786-0 cells; format: functional; conditions: read-out: pLC50 (the source's name) (converted)
KM-20L2 = test: Growth inhibition of human KM20L2 cells; format: functional; conditions: read-out: pLC50 (the source's name) (converted)
MOLT-4 = test: Growth inhibition of human MOLT4 cells; format: functional
KM12 = test: Growth inhibition of human KM12 cells; format: functional; conditions: read-out: pLC50 (the source's name) (converted)
DLD-1 = test: Growth inhibition of human DLD1 cells; format: functional
M19-MEL = test: Growth inhibition of human M19-MEL cells; format: functional; conditions: read-out: pLC50 (the source's name) (converted)
HT-29 = test: Growth inhibition of human HT29 cells; format: functional
NCI-H226 = test: Growth inhibition of human NCI-H226 cells; format: functional
UACC-257 = test: Growth inhibition of human UACC257 cells; format: functional; conditions: read-out: pLC50 (the source's name) (converted); in short: as §1
SF-539 = test: Growth inhibition of human SF539 cells; format: functional; conditions: read-out: pLC50 (the source's name) (converted); in short: as §1
MDA-N = test: Growth inhibition of human MDA-N cells; format: functional; conditions: read-out: pLC50 (the source's name) (converted)
HOP-92 = test: Growth inhibition of human HOP92 cells; format: functional; conditions: read-out: pLC50 (the source's name) (converted)
A549 = test: Growth inhibition of human A549 cells; format: functional
ACHN = test: Growth inhibition of human ACHN cells; format: functional; conditions: read-out: pLC50 (the source's name) (converted)
BT-549 = test: Growth inhibition of human BT549 cells; format: functional
RXF 393 = test: Growth inhibition of human […] cells; format: functional; conditions: read-out: pLC50 (the source's name) (converted)
A498 = test: Growth inhibition of human A498 cells; format: functional; conditions: read-out: pLC50 (the source's name) (converted)
EKVX = test: Growth inhibition of human EKVX cells; format: functional; conditions: read-out: pLC50 (the source's name) (converted)
HCT-15 = test: Growth inhibition of human HCT15 cells; format: functional; conditions: read-out: pLC50 (the source's name) (converted)
CCRF-CEM = test: Growth inhibition of human CCRF-CEM cells; format: functional
NCI-H322M = test: Growth inhibition of human NCI-H322M cells; format: functional
[6] = Growth inhibition of human RPMI8266 cells; format: functional; conditions: read-out: pLC50 (the source's name) (converted)
SK-MEL-2 = test: Growth inhibition of human SK-MEL-2 cells; format: functional; conditions: read-out: pLC50 (the source's name) (converted); in short: as §1
CAKI-1 = test: Growth inhibition of human CAKI1 cells; format: functional; conditions: read-out: pLC50 (the source's name) (converted)
[7] = Growth inhibition of human OVACR4 cells; format: functional; conditions: read-out: pLC50 (the source's name) (converted)
COLO 205 = test: Growth inhibition of human COLO205 cells; format: functional
T47D = test: Growth inhibition of human T47D cells; format: functional; in short: as §1
NCI-H522 = test: Growth inhibition of human NCI-H522 cells; format: functional; conditions: read-out: pLC50 (the source's name) (converted)
[8] = Growth inhibition of human LXFL529 cells; format: functional; conditions: LXFL 529
SK-MEL-5 = test: Growth inhibition of human SK-MEL-5 cells; format: functional; conditions: read-out: pLC50 (the source's name) (converted); in short: as §1
SNB-75 = test: Growth inhibition of human SNB75 cells; format: functional; conditions: read-out: pLC50 (the source's name) (converted); in short: as §1
SN12C = test: Growth inhibition of human SN12C cells; format: functional; conditions: read-out: pLC50 (the source's name) (converted); in short: as §1
HOP-18 = test: Growth inhibition of human HOP18 cells; format: functional; conditions: read-out: pLC50 (the source's name) (converted)
NCI-H460 = test: Growth inhibition of human NCI-H460 cells; format: functional
[9] = Growth inhibition of human HL60(TB) cells; format: functional, HL-60(TB); conditions: HL-60, read-out: pLC50 (the source's name) (converted)
U-251 = test: Growth inhibition of human U251 cells; format: functional; conditions: read-out: pLC50 (the source's name) (converted); in short: as §1

C=C(C)C1CC2(C)CC1c1c(c(C)cc3c1[nH]c1ccccc13)O2 (stereo unspecified)
> 25.1 µM: CC50 (MDA-MB-231) | CC50 (SK-OV-3) | CC50 (LOX IMVI) | CC50 (UO-31) | LC50 (SR) | LC50 (SW-620) | CC50 (HCT-116) | CC50 (TK-10) | CC50 (M14) | CC50 (Hs-578T) | CC50 (SF-295) | LC50 (NCI-H23) | LC50 (MDA-MB-435) | CC50 (XF498) | LC50 (HCC 2998) | CC50 [1] | LC50 (SF-268) | LC50 (K562) | CC50 (SK-MEL-28) | CC50 (UACC-62) | CC50 (MCF7) | LC50 (HOP-62) | CC50 (PC-3) | CC50 (SNB-19) | CC50 (DU-145) | LC50 [2] | CC50 [3] | CC50 [4] | LC50 (DMS-273) | CC50 (Malme-3M) | CC50 [5] | CC50 (IGROV-1) | CC50 (786-0) | CC50 (KM-20L2) | LC50 (MOLT-4) | CC50 (KM12) | LC50 (DLD-1) | CC50 (M19-MEL) | LC50 (HT-29) | LC50 (NCI-H226) | CC50 (UACC-257) | CC50 (SF-539) | CC50 (MDA-N) | CC50 (HOP-92) | LC50 (A549) | CC50 (ACHN) | LC50 (BT-549) | CC50 (RXF 393) | CC50 (A498) | CC50 (EKVX) | CC50 (HCT-15) | LC50 (CCRF-CEM) | LC50 (NCI-H322M) | CC50 [6] | CC50 (SK-MEL-2) | CC50 (CAKI-1) | CC50 [7] | LC50 (COLO 205) | LC50 (T47D) | CC50 (NCI-H522) | LC50 [8] | CC50 (SK-MEL-5) | CC50 (SNB-75) | CC50 (SN12C) | CC50 (HOP-18) | LC50 (NCI-H460) | CC50 [9] | CC50 (U-251)

Cc1cc2c3ccccc3n3c2c2c1O[C@@]1(C)CC[C@H]([C@@H]2C1)C3(C)C
> 25.1 µM: CC50 (MDA-MB-231) | CC50 (SK-OV-3) | CC50 (LOX IMVI) | CC50 (UO-31) | LC50 (SR) | LC50 (SW-620) | CC50 (HCT-116) | CC50 (TK-10) | CC50 (M14) | CC50 (Hs-578T) | CC50 (SF-295) | LC50 (NCI-H23) | LC50 (MDA-MB-435) | CC50 (XF498) | LC50 (HCC 2998) | CC50 [1] | LC50 (SF-268) | LC50 (K562) | CC50 (SK-MEL-28) | CC50 (UACC-62) | CC50 (MCF7) | LC50 (HOP-62) | CC50 (PC-3) | CC50 (SNB-19) | CC50 (DU-145) | LC50 [2] | CC50 [3] | CC50 [4] | LC50 (DMS-273) | CC50 (Malme-3M) | CC50 [5] | CC50 (IGROV-1) | CC50 (786-0) | CC50 (KM-20L2) | LC50 (MOLT-4) | CC50 (KM12) | LC50 (DLD-1) | CC50 (M19-MEL) | LC50 (HT-29) | LC50 (NCI-H226) | CC50 (UACC-257) | CC50 (SF-539) | CC50 (MDA-N) | CC50 (HOP-92) | LC50 (A549) | CC50 (ACHN) | LC50 (BT-549) | CC50 (RXF 393) | CC50 (A498) | CC50 (EKVX) | CC50 (HCT-15) | LC50 (CCRF-CEM) | LC50 (NCI-H322M) | CC50 [6] | CC50 (SK-MEL-2) | CC50 (CAKI-1) | CC50 [7] | LC50 (COLO 205) | LC50 (T47D) | CC50 (NCI-H522) | LC50 [8] | CC50 (SK-MEL-5) | CC50 (SNB-75) | CC50 (SN12C) | CC50 (HOP-18) | LC50 (NCI-H460) | CC50 [9] | CC50 (U-251)
